ChEMBL document CHEMBL4041524, “Synthesis and Characterization of a Novel γ-Aminobutyric Acid Type A (GABAA) Receptor Ligand That Combines Outstanding Metabolic Stability, Pharmacokinetics, and Anxiolytic Efficacy” (J Med Chem, 2016)

Tests used:
[1] = Volume of distribution at steady state in femoral artery/vein cannulated Sprague-Dawley rat at 1 mg/kg, iv administered […] as single dose by LC-MS/MS analysis; assay type: ADME, organism-based; conditions: in vivo, read-out: Vdss
Method in brief: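 Male Sprague-Dawley rats (n = 3 per time point) were dosed i.v. at 1 mg/kg. Plasma concentrations were measured at set time points, and Vdss was taken from the plasma concentration–time profile.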

[2] = target: T1, GABA-A receptor; alpha-2/beta-3/gamma-2 (Homo sapiens) (UniProt P18507+P28472+P47869); experiment: Modulation of recombinant GABA alpha2beta3gamma2 receptor (unknown origin) expressed in Xenopus laevis oocytes assessed as change in GABA-induced EC(3 to 6) current at 10 uM by two-electrode voltage clamp assay; assay type: cell-based
Method in brief: (§1)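 Xenopus laevis oocytes expressing α1, α2, α3 or α5 β3γ2 GABAARs were recorded by two-electrode voltage clamp. Modulation of the GABA EC3-6 current (taken as 100%) was tested at 100 nM, 1 μM and 10 μM in the same cells. Values are mean ± SEM, n = 3–4.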

[3] = target: T1, GABA-A receptor; alpha-2/beta-3/gamma-2 (Homo sapiens); experiment: Modulation of recombinant GABA alpha2beta3gamma2 receptor (unknown origin) expressed in Xenopus laevis oocytes assessed as change in GABA-induced EC(3 to 6) current at 1 uM by two-electrode voltage clamp assay; assay type: cell-based; method in brief: as §1
[4] = Ratio of unbound concentration in Sprague-Dawley rat brain to plasma at 10 mg/kg, ip measured after 4 hrs; assay type: ADME, organism-based
Method in brief: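 Rats were given 10 mg/kg i.p. (n = 3), and total plasma and brain concentrations were measured at 4 h. Unbound concentrations were calculated as Fu × total concentration, and Kp,uu = Cu,brain/Cu,plasma.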

Plasma = experiment: Unbound plasma concentration in Sprague-Dawley rat at 10 mg/kg, ip measured after 4 hrs; assay type: ADME, organism-based; conditions: in vivo
Method in brief: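 Male Sprague-Dawley rats (n = 3) received 10 mg/kg i.p., and total plasma concentration was measured at 4 h. Fraction unbound in plasma was determined in vitro by equilibrium dialysis with rat plasma protein. Unbound concentration was calculated as fraction unbound × total concentration.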

Rattus norvegicus = experiment: Toxicity in water-deprived Sprague-Dawley rat assessed as effect on water drinking time during nonpunished period up to 60 mg/kg, po administered 30 mins prior to testing; assay type: organism-based; conditions: in vivo, 0.5 h
[5] = Clearance in femoral artery/vein cannulated Sprague-Dawley rat at 1 mg/kg, iv administered […] as single dose by LC-MS/MS analysis; assay type: ADME, organism-based; conditions: in vivo
Method in brief: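 Male Sprague-Dawley rats (n = 3 per time point) were dosed 1 mg/kg i.v. or 10 mg/kg i.p. Plasma concentrations were measured at set time points. Clearance, Vdss and T½ came from the i.v. arm, and AUC, Cmax and Tmax from the i.p. arm.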

[6] = target: T2, GABA-A receptor; alpha-1/beta-3/gamma-2 (Homo sapiens, UniProt P14867+P18507+P28472); experiment: Modulation of recombinant human GABA alpha1beta3gamma2 receptor expressed in HEK293 cells assessed as change in GABA-induced current at -80 mV holding potential preincubated for 3 mins followed by co-administration of GABA by electrophysiology method; assay type: cell-based
T2 sequence (P14867 whole entry): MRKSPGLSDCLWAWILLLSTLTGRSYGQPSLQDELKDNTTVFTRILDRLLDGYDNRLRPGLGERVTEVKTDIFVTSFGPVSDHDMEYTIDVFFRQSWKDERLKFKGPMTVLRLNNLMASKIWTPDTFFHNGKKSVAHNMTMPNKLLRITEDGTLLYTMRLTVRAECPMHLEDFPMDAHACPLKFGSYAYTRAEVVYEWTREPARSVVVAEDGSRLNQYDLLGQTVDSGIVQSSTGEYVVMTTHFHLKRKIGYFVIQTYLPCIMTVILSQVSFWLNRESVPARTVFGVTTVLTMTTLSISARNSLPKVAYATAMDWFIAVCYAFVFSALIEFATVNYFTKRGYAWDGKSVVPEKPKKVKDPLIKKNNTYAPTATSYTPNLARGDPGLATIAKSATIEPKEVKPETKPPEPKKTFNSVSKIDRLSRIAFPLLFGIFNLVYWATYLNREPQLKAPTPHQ
T2 sequence (P18507 whole entry): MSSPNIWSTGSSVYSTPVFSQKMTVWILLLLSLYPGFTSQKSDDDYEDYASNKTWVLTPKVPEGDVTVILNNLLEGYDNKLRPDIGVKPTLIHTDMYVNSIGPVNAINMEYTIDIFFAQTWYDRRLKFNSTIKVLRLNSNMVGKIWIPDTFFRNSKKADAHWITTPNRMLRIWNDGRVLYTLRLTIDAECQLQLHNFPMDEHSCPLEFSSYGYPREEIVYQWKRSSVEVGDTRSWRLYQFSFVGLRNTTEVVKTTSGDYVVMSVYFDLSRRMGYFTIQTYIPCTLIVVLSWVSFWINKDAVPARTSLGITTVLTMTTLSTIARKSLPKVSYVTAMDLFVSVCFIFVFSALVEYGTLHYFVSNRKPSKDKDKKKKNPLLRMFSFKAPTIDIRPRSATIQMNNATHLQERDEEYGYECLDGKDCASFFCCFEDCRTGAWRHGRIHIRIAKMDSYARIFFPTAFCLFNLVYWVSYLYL
T2 sequence (P28472 whole entry): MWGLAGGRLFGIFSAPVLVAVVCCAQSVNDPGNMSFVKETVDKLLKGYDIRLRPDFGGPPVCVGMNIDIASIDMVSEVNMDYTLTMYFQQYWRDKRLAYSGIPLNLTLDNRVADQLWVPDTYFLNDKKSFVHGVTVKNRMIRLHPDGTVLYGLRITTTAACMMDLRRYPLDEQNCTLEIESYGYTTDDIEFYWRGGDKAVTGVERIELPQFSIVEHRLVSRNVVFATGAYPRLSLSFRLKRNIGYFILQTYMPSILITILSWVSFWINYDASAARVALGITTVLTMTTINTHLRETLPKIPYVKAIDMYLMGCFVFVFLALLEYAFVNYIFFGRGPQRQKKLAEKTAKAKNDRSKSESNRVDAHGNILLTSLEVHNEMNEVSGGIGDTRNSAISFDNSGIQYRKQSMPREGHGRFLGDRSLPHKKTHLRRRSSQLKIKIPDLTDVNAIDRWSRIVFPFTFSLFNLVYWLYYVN

`C#Cc1ccc2c(c1)C(c1ccccn1)=NCc1c(-c3cnco3)ncn1-2` showed a Vd [1] of 1.4 L/kg, an Activity [2] of 258% and an Activity [3] of 201%. The “K(p,uu,brain)” value [4] was 0.66, the “Cp(f)” value (Plasma) was 552 nM and the Activity (Rattus norvegicus) was “Non-Toxic”. For the same compound, the clearance [5] was 21.7 mL/min/kg and the EC50 [6] was 489 nM.
